Screens from PubChem.
Only some compounds are listed: those with a hit (about 5.8% of all), similar ones and a draw of the others.
IDH1 R132H inh: IDH1 R132H (human) inhibition; IDH1 R132H reductase, diaphorase/resazurin fluorescence, 60 min; inhibition, % at 10 µM; hit rate 0.18% among 70,000; AID 624101; in the data active = inhibition above about 34%; inconclusive = no clear call, values can overlap the other calls; inactive = below about 11%;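 also: 0% = DMSO and 100% = no enzyme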
Target sequence (O75874 whole entry R132H): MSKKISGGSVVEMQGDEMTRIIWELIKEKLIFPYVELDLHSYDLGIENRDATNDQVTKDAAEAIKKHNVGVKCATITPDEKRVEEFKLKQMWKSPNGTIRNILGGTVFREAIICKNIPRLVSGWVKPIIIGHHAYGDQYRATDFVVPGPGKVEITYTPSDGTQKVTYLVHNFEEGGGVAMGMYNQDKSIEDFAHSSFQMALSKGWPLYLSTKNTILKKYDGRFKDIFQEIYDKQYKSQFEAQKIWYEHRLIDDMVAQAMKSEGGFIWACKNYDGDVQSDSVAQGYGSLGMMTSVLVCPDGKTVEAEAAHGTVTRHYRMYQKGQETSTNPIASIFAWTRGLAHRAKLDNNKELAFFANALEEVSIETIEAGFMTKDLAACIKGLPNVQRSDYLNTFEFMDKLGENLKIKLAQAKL
T cruzi growth-1: blocks T. cruzi growth in NIH3T3 culture. T. cruzi beta-gal in NIH3T3, GalScreen luminescence, 90 h. inhibition, % at 8.34 µM. hit rate 5.9% among 77,000. AID 624255;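 active = mean inhibition above about 93%, with at least 55% of replicates each passing it, limit read from the data, passing the limit was not always enough; inconclusive = only one of those two conditions holds; inactive = neither condition holds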
Pf Dd2 inh: blocks growth of Plasmodium falciparum Dd2 parasites; P. falciparum Dd2 growth, SYBR Green, 72 h; active compounds read low; activity change, % at 10 µM; hit rate 2.3% among 94,000; in the data active = activity change below about -80%; inconclusive = no clear call, values can overlap the other calls
GASC1 inh: inhibitors of human demethylase GASC-1 KDM4C. Q9H3R0. GST-KDM4C 2-372, H3K9me3 peptide, LANCE TR-FRET. inhibition, % at 12.5 µM. hit rate 0.15% among 96,000. AID 720574;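 active = mean replicate inhibition above about 25%, with at least 55% of replicates also reaching it, limit read from the data, passing the limit was not always enough; inconclusive = only one of those two conditions met; inactive = neither condition met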
Target sequence (Q9H3R0 2-372 limits assumed): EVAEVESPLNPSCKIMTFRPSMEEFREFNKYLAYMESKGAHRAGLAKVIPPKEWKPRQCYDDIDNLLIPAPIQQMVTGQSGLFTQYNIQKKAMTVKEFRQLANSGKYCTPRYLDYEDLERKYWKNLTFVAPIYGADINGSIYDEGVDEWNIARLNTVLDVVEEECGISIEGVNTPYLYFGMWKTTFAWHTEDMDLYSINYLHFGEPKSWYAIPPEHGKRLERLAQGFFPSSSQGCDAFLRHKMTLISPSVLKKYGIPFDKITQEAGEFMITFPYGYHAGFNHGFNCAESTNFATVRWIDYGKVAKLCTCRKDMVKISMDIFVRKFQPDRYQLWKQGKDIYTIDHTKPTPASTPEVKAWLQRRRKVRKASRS
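Test system – GST-tagged GASC-1 (JMJD2C) catalytic fragment, aa 2-372 · Medium – HEPES buffer, pH 7.5, plus ascorbate · Reagent – H3K9me3 peptide with Fe(II)/2OG · Compound – one test concentration per compound · Timing – 30 min reaction, 60 min detection, RT · Technique – TR-FRET with Eu antibody and ULight streptavidin, EDTA stop · Read-out basis – inhibition from TR-FRET ratio decrease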
T cruzi growth-2: inhibitors of T. cruzi proliferation | shares compounds with T cruzi growth-1 | T. cruzi beta-gal in NIH3T3, GalScreen luminescence, 90 h | inhibition, % at 8.35 µM | hit rate 72% among 5,600 | AID 651739;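 active = mean replicate inhibition above about 95% and at least 55% of replicates individually reaching it, limit read from the data; inconclusive = only one of the two criteria is met; inactive = neither criterion is met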
T cruzi growth-3: blocks T. cruzi growth in NIH3T3 host cells. shares compounds with T cruzi growth-1. T. cruzi beta-gal in NIH3T3, GalScreen luminescence, 90 h. inhibition, % at 2.09 µM. hit rate 21% among 5,600. AID 651740;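 active = mean inhibition above about 95%, with at least 55% of replicates also reaching it, limit read from the data; inconclusive = meets just one of the two conditions; inactive = meets neither condition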;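 also: plate controls were neutral control median for no effect and positive control median for full effect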
NIH3T3 tox: NIH/3T3 (mouse) viability loss | hit rate 14% among 5,600 | shares compounds with T cruzi growth-1 | cytotoxicity (signal decrease), % at 8.35 µM | NIH/3T3 viability, CellTiter-Glo ATP luminescence, 90 h | AID 651742;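 active = mean signal decrease across replicates above about 35% based on untreated-well scatter, with enough replicates individually passing, limit read from the data; inconclusive = no rule stated though some were filed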;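 also: 0% = median of neutral control wells and 100% = median of positive control wells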
3T3 cytotox 2: cytotoxicity in mouse NIH/3T3 fibroblasts; shares compounds with T cruzi growth-1; NIH/3T3 viability, CellTiter-Glo ATP luminescence, 90 h; inhibition, % at 24.9 µM; hit rate 56% among 5,600;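 active = mean loss of cell viability signal at or above a set limit, and enough replicates individually reaching it; inconclusive = meets only the mean limit or only the replicate share; inactive = meets neither condition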;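 also: 0% = median of neutral control wells and 100% = median of positive control wells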
* = called active by the depositor; ! = not confirmed by another sample.

What do the screens show for `O=C(C[C@@H]1CC[C@@H]2[C@H](COC[C@H](O)CN2S(=O)(=O)c2cccc(Cl)c2)O1)Nc1ccc(-c2ccccc2)cc1`?
T cruzi growth-1: 110.3*; Pf Dd2 inh: -35.0; GASC1 inh: -0.2; T cruzi growth-2: 93.2; T cruzi growth-3: 111.3*; NIH3T3 tox: 36.4*; 3T3 cytotox 2: 75.4*

How did O=C(CSc1n[nH]c(-c2ccc(Cl)cc2)n1)Nc1c(F)cc(F)cc1Br do in these assays?
IDH1 R132H inh: -0.3

What do the screens show for `Nc1ncnc(Sc2nc3ccccc3s2)c1[N+](=O)[O-]`?
IDH1 R132H inh: 0.8

Results for C/C=C/c1ccc([C@@H]2[C@@H](CO)N3CCCCN(S(=O)(=O)c4ccc(F)cc4)C[C@H]23)cc1 ?
T cruzi growth-1: 85.9; Pf Dd2 inh: -11.1; GASC1 inh: -2.8

How did C[C@@H]1CN([C@@H](C)CO)S(=O)(=O)c2ccc(-c3ccc(F)cc3)cc2O[C@H]1CN(C)C(=O)C1CCCCC1 do in these assays?
T cruzi growth-1: 105.3*; Pf Dd2 inh: -66.5; GASC1 inh: -3.0; T cruzi growth-2: 100.9*; T cruzi growth-3: 73.1; NIH3T3 tox: 51.5*; 3T3 cytotox 2: 46.8*

How did COc1ccccc1CNC(=O)C[C@H]1C[C@@H]2c3cc(NC(=O)Nc4ccc(C(F)(F)F)cc4)ccc3O[C@@H]2[C@@H](CO)O1 do in these assays?
IDH1 R132H inh: 1.0; T cruzi growth-1: 140.5*; Pf Dd2 inh: inconclusive; GASC1 inh: -2.6; T cruzi growth-2: 110.4*; T cruzi growth-3: 100.6*; NIH3T3 tox: 0.2; 3T3 cytotox 2: 14.1

How did N#C[C@H]1[C@H](c2ccc(-c3ccccc3F)cc2)[C@H](CO)N1C(=O)c1ccccn1 do in these assays?
T cruzi growth-1: 21.4; Pf Dd2 inh: -34.4; GASC1 inh: 4.5

How did COc1cccc(NC(=O)N(C)C[C@H]2Oc3ncc(C#Cc4ccccc4)cc3C(=O)N([C@H](C)CO)C[C@@H]2C)c1 do in these assays?
IDH1 R132H inh: 0.2; T cruzi growth-1: 110.4*; Pf Dd2 inh: -45.4; T cruzi growth-2: 108.4*; T cruzi growth-3: 88.0; NIH3T3 tox: inconclusive; 3T3 cytotox 2: 27.6*

How did CC(C)NC(=O)Nc1ccc2c(c1)C(=O)N([C@@H](C)CO)C[C@@H](C)[C@@H](CN(C)C(=O)NC1CCCCC1)OCCCC[C@H](C)O2 do in these assays?
IDH1 R132H inh: 1.1; T cruzi growth-1: 5.3; Pf Dd2 inh: -32.3; GASC1 inh: -0.9

How did CC(C)CC#Cc1ccc2c(c1)O[C@@H](CN(C)S(=O)(=O)c1ccc(F)cc1)[C@@H](C)CN([C@H](C)CO)S2(=O)=O do in these assays?
IDH1 R132H inh: 0.2; Pf Dd2 inh: -29.1; GASC1 inh: -0.3

How did C[C@@H]1CCCCO[C@H](CN(C)CC2CCCCC2)[C@H](C)CN([C@H](C)CO)C(=O)c2cc(NC(=O)Nc3ccc(C(F)(F)F)cc3)ccc2O1 do in these assays?
IDH1 R132H inh: -2.1; T cruzi growth-1: inconclusive; Pf Dd2 inh: -77.6; T cruzi growth-2: 1.8; T cruzi growth-3: -1.3; NIH3T3 tox: -4.2; 3T3 cytotox 2: -1.8

What do the screens show for `Cc1cccc(-c2ccc([C@@H]3[C@H]4CN(S(=O)(=O)c5cccc(C)c5)CCCCN4[C@H]3CO)cc2)c1`?
T cruzi growth-1: 110.3*; Pf Dd2 inh: -20.4; GASC1 inh: 0.1; T cruzi growth-2: 103.7*; T cruzi growth-3: 114.8*; NIH3T3 tox: 27.1; 3T3 cytotox 2: 56.0*

What do the screens show for `O=C(C[C@@H]1CC[C@@H]2[C@H](COC[C@@H](O)CN2Cc2nccs2)O1)N1CCC(Cc2ccccc2)CC1`?
T cruzi growth-1: 164.8*; GASC1 inh: -0.2; T cruzi growth-2: 84.0; T cruzi growth-3: 32.1; NIH3T3 tox: 17.8; 3T3 cytotox 2: 17.5

Results for C[C@@H]1CCCCO[C@@H](CN(C)Cc2ccc3c(c2)OCO3)[C@H](C)CN([C@H](C)CO)C(=O)c2cc(NC(=O)Nc3ccc(F)cc3)ccc2O1 ?
T cruzi growth-1: inconclusive; Pf Dd2 inh: -77.6; GASC1 inh: 1.0; T cruzi growth-2: 96.6*; T cruzi growth-3: 100.3*; NIH3T3 tox: 24.1; 3T3 cytotox 2: 104.1*

What do the screens show for `COc1ccc(-c2cc(C)nc(SCC(=O)Nc3ccccc3F)n2)cc1`?
IDH1 R132H inh: 0.0

What do the screens show for `C[C@@H]1CCCCO[C@H](CN(C)Cc2ccncc2)[C@@H](C)CN([C@H](C)CO)C(=O)c2cc(N(C)C)ccc2O1`?
IDH1 R132H inh: 3.7; T cruzi growth-1: 107.8*!; Pf Dd2 inh: 1.9; GASC1 inh: 21.0; T cruzi growth-2: 59.0; T cruzi growth-3: -10.3; NIH3T3 tox: 12.7; 3T3 cytotox 2: -1.0

Results for CCCC#Cc1ccc2c(c1)O[C@@H](CN(C)Cc1ccc3c(c1)OCO3)[C@@H](C)CN([C@H](C)CO)S2(=O)=O ?
IDH1 R132H inh: 0.4; T cruzi growth-1: 109.3*; GASC1 inh: 2.7; T cruzi growth-2: 91.9; T cruzi growth-3: 104.8*; NIH3T3 tox: 13.5; 3T3 cytotox 2: 103.1*

How did COc1ccccc1-c1ccc([C@@H]2[C@@H](C#N)N(C(=O)C3CC3)[C@H]2CO)cc1 do in these assays?
T cruzi growth-1: 103.8*; Pf Dd2 inh: 7.7; GASC1 inh: -1.6; T cruzi growth-2: 41.9; T cruzi growth-3: 41.0; NIH3T3 tox: 5.5; 3T3 cytotox 2: 20.9

What do the screens show for `Cc1ccc(-c2ccc3c(c2)O[C@@H](CN(C)C(=O)C2CCCCC2)[C@@H](C)CN([C@@H](C)CO)S3(=O)=O)cc1`?
IDH1 R132H inh: -1.7; T cruzi growth-1: 124.8*; Pf Dd2 inh: -66.6; GASC1 inh: -3.1; T cruzi growth-2: 99.8*; T cruzi growth-3: 92.8; NIH3T3 tox: 22.1; 3T3 cytotox 2: 105.9*

How did CCN(CC(=O)Nc1cccc(OC)c1)S(=O)(=O)c1ccc2ccccc2c1 do in these assays?
IDH1 R132H inh: -0.6

What do the screens show for `COc1ccccc1CNC(=O)C[C@H]1C[C@H]2c3cc(NC(=O)Nc4ccc(C(F)(F)F)cc4)ccc3O[C@H]2[C@@H](CO)O1`?
IDH1 R132H inh: -0.1; T cruzi growth-1: 122.9*; Pf Dd2 inh: -32.7; GASC1 inh: -0.1; T cruzi growth-2: 105.3*; T cruzi growth-3: 65.3; NIH3T3 tox: -9.1; 3T3 cytotox 2: -1.5

Results for COc1ccc(NC(=O)N(C)C[C@@H]2OCCCC[C@H](C)Oc3ccc(NC(=O)Nc4ccc(F)cc4)cc3C(=O)N([C@@H](C)CO)C[C@@H]2C)cc1 ?
T cruzi growth-1: 101.4*; Pf Dd2 inh: -10.7; GASC1 inh: -2.8; T cruzi growth-2: 107.3*; T cruzi growth-3: 38.8; NIH3T3 tox: 15.1; 3T3 cytotox 2: -0.2

Results for Cc1ccc(-c2nnc3c4ccccc4c(C)nn23)cc1S(=O)(=O)NCC1CCCO1 (stereo not given) ?
IDH1 R132H inh: 0.2
